Measurements as given in ChEMBL document CHEMBL1124363, “Photoaffinity, biotinyl, and iodo analogues as probes for vasotocin receptors” (1989).
Where a SMILES comes first, the peptide text is derived from it. Bridges are numbered along the chain shown (N, C = ends). [ ]: non-standard residue; d: D form. The star is where a group is joined. Biotin = O=C1N[C@H]2[C@H](CS[C@H]2CCCCC(=O)*)N1; Phe(4-NH2) = Nc1ccc(C[C@H](N)C(=O)O)cc1; Mpa = O=C(O)CCS

Assays:
[1] = Effective concentration of compound for half-maximal response in hydroosmotic toad bladder assay; type: functional; conditions: Amphibia; read-out: ED50 (the source's name)
Procedure, shortened: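 Toad hemibladders filled with Ringer's fluid diluted to half-strength with distilled water. Net osmotic water flux across the bladder wall measured gravimetrically by the Bentley method. ED-50 taken as the concentration giving a half-maximal water flow response.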

Rattus norvegicus [2] = organism: Rattus norvegicus; assay: Antidiuretic activity of compound was assayed on water-loaded rats; type: functional, Urine
Rattus norvegicus [3] = assay: Pressor activity of compound was assayed on urethane-anesthetized, phenoxybenzamine-treated rats; type: functional; design: unit not given here

Structure (SMILES) | EC50 [1] | Antidiuretic activity (Rattus norvegicus [2]) | Pressor activity (Rattus norvegicus [3])
CC[C@H](C)[C@@H]1NC(=O)[C@H](Cc2ccc(O)cc2)NC(=O)[C@@H](N)CSSC[C@@H](C(=O)N2CCC[C@H]2C(=O)N[C@@H](CCCN=C(N)N)C(=O)NCC(N)=O)NC(=O)[C@H](CC(N)=O)NC(=O)[C@H](CCC(N)=O)NC1=O [VASOTOCIN] (HELM PEPTIDE1{C.Y.I.Q.N.C.P.R.G.[am]}$PEPTIDE1,PEPTIDE1,1:R3-6:R3$$$V2.0) | 22 pM | 231 U/mg | 160
CC[C@H](C)[C@@H]1NC(=O)[C@H](Cc2ccc(O)cc2)NC(=O)CCSSC[C@@H](C(=O)N2CCC[C@H]2C(=O)N[C@@H](CCCN=C(N)N)C(=O)N[C@@H](Cc2ccc(N)cc2)C(N)=O)NC(=O)[C@H](CC(N)=O)NC(=O)[C@H](CCC(N)=O)NC1=O (HELM PEPTIDE1{[O=C(CCS[*:3])[*:2]].Y.I.Q.N.C.P.R.[Nc1ccc(C[C@H](N[*:1])C(=O)[*:2])cc1].[am]}$PEPTIDE1,PEPTIDE1,1:R3-6:R3$$$V2.0) | 130 pM | 66 U/mg | 0
CC[C@H](C)[C@@H]1NC(=O)[C@H](Cc2ccc(O)cc2)NC(=O)CCSSC[C@@H](C(=O)N2CCC[C@H]2C(=O)N[C@@H](CCCN=C(N)N)C(=O)N[C@@H](Cc2ccc(N=[N+]=[N-])cc2)C(N)=O)NC(=O)[C@H](CC(N)=O)NC(=O)[C@H](CCC(N)=O)NC1=O (HELM PEPTIDE1{[O=C(CCS[*:3])[*:2]].Y.I.Q.N.C.P.R.[[N-]=[N+]=Nc1ccc(C[C@H](N[*:1])C(=O)[*:2])cc1].[am]}$PEPTIDE1,PEPTIDE1,1:R3-6:R3$$$V2.0) | 90 pM | 40 U/mg | 

Now from value to molecule, other results behind:

EC50 [1] | Structure (SMILES) | Antidiuretic activity (Rattus norvegicus [2]) | Pressor activity (Rattus norvegicus [3])
12000 pM | CC[C@H](C)[C@@H]1NC(=O)[C@H](Cc2ccc(O)cc2)NC(=O)CCSSC[C@@H](C(=O)N2CCC[C@H]2C(=O)N[C@@H](CCCN=C(N)N)C(=O)N[C@@H](Cc2ccc(NC(=O)CCCC[C@@H]3SC[C@@H]4NC(=O)N[C@@H]43)cc2)C(N)=O)NC(=O)[C@H](CC(N)=O)NC(=O)[C@H](CCC(N)=O)NC1=O ([Mpa]YIQNCPR[Phe(4-NH2)](Biotin)-NH2; disulfide 1-6) | 23 U/mg | 
490 pM | CC[C@H](C)[C@@H]1NC(=O)[C@H](Cc2ccc(O)cc2)NC(=O)[C@@H](N)CSSC[C@@H](C(=O)N2CCC[C@H]2C(=O)N[C@@H](CCCN=C(N)N)C(=O)N[C@@H](Cc2ccc(O)cc2)C(N)=O)NC(=O)[C@H](CC(N)=O)NC(=O)[C@H](CCC(N)=O)NC1=O (HELM PEPTIDE1{C.Y.I.Q.N.C.P.R.Y.[am]}$PEPTIDE1,PEPTIDE1,1:R3-6:R3$$$V2.0) | 25 U/mg | 0
2500 pM | CC[C@H](C)[C@@H]1NC(=O)[C@H](Cc2ccccc2)NC(=O)[C@@H](N)CSSC[C@@H](C(=O)N2CCC[C@H]2C(=O)N[C@@H](CCCN=C(N)N)C(=O)N[C@@H](Cc2ccc(O)c(I)c2)C(N)=O)NC(=O)[C@H](CC(N)=O)NC(=O)[C@H](CCC(N)=O)NC1=O (HELM PEPTIDE1{C.F.I.Q.N.C.P.R.[O=C([C@H](Cc1ccc(O)c(I)c1)N[*:1])[*:2]].[am]}$PEPTIDE1,PEPTIDE1,1:R3-6:R3$$$V2.0) | 0.41 U/mg | 
2100 pM | CC[C@H](C)[C@@H]1NC(=O)[C@H](Cc2ccccc2)NC(=O)[C@@H](N)CSSC[C@@H](C(=O)N2CCC[C@H]2C(=O)N[C@@H](CCCN=C(N)N)C(=O)N[C@@H](Cc2ccc(O)cc2)C(N)=O)NC(=O)[C@H](CC(N)=O)NC(=O)[C@H](CCC(N)=O)NC1=O (HELM PEPTIDE1{C.F.I.Q.N.C.P.R.Y.[am]}$PEPTIDE1,PEPTIDE1,1:R3-6:R3$$$V2.0) | 2.8 U/mg | 0
